This is an account of results in ChEMBL document CHEMBL5046272, “Discovery of Potent, Selective, and In Vivo Efficacious AKT Kinase Protein Degraders via Structure-Activity Relationship Studies” (J Med Chem, 2022).

Active and inactive are the calls of the source. No cut-off for these calls is given here.

A short description of data set [1]: Cmax in Swiss albino mouse at 75 mg/kg, ip administered as single dose measured upto 12 hrs by LC-MS/MS analysis. Format: ADME, organism-based. On the set-up: route intraperitoneal, dose 75 mg/kg, time <=12. The note with it: in vivo. The procedure, abridged: (§1)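 Male Swiss Albino mice, single IP dose of HCl salt in 5% DMA/5% Solutol HS-15/90% normal saline. Plasma (~60 μL) drawn from three mice per time point at 0.5, 1, 2, 4, 8 and 12 h. Samples were held below −70 °C and quantified by LC–MS/MS (LLOQ 10.18 ng/mL). Parameters come from non-compartmental analysis of mean concentrations.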

A short description of data set [2]: Toxicity in immunocompromised NU/J mouse xenografted with human PC-3 cells assessed as body weight loss at 75 mg/kg, ip administered once daily for 22 days. Format: organism-based. The note with it: in vivo, 528 h, time 22 day. The procedure, abridged:
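Male NU/J nude mice, 6 weeks old, engrafted with PC-3 cells. Randomized at ~100 mm³ tumors to vehicle (n = 6) or 75 mg/kg IP once daily (n = 7) for 22 days. Body weight compared at study start and end. Unblinded.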

The test system of the next data set is BT-474. Put plainly: Inhibition of colony formation in human BT-474 cells at 0.1 to 10 uM incubated for 14 days by replacing culture medium for every 2 days by crystal violet staining based assay. As to conditions: dose 0.1-10 µM, time 14.0 day. Format: functional, cell-based. The procedure, abridged: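 BT474 cells cultured 14 days with compound. Medium plus compound was replaced every 2 days. Viable cells were then stained with 0.5% crystal violet.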

Data set [3] in a line: Tmax in Swiss albino mouse at 75 mg/kg, ip administered as single dose measured upto 12 hrs by LC-MS/MS analysis. Format: ADME, organism-based. As to conditions: in vivo. The procedure, abridged:
as §1

A further data set concerns PC-3. Nature of the data set: Antiproliferative activity against human PC-3 cells assessed as inhibition of cell growth measured after 5 days by IncuCyte zoom live cell analysis. Format: functional. As to conditions: PC-3, 120 h, time 5 day. The method, boiled down: (§2)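 Cells grown in DMEM with 10% FBS at 37 °C, 5% CO₂. Seeded at 1–3 × 10³ cells/well in triplicate with serial compound dilutions for 5 days. Growth was taken as confluence from IncuCyte phase-contrast images of live cells. Three independent experiments.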

Data set [4] in a line: AUC in Swiss albino mouse at 75 mg/kg, ip administered as single dose measured upto 12 hrs post injection by LC-MS/MS analysis. Format: ADME, organism-based. Set-up: route intraperitoneal, dose 75 mg/kg, time <=12. As to conditions: in vivo. The procedure, abridged: as §1
Data set [5] in a line: Drug exposure in Swiss albino mouse plasma at 75 mg/kg, ip administered as single dose measured upto 12 hrs by LC-MS/MS analysis. Format: ADME, organism-based. The note with it: in vivo. The procedure, abridged:
as §1

The test system of the next data set is MDA-MB-468. Nature of the data set: Antiproliferative activity against human MDA-MB-468 cells assessed as cell growth by measured after 5 days by IncuCyte zoom live cell analysis. The note with it: MDA-MB-468, 120 h, time 5 day. Format: functional. The procedure, abridged: as §2

Regarding `Cc1ncsc1-c1ccc(CNC(=O)[C@@H]2C[C@@H](O)CN2C(=O)[C@@H](NC(=O)CCCCCCCCCCC(=O)N2CCN(CC[C@H](NC(=O)C3(N)CCN(c4ncnc5[nH]ccc45)CC3)c3ccc(Cl)cc3)CC2)C(C)(C)C)cc1`, the concentration in data set [1] peaked (Cmax) at 7 µM. In addition, the Activity result in data set [2] is “Non-Toxic”; in data set [5] it was 3.7 µM. Further, in the data set with BT-474, the inhibition result is “Active”. Moreover, the time to peak (Tmax) in data set [3] turned out to be 2 h. The GI50 in the data set with PC-3 was found to be 0.8 µM; with MDA-MB-468, 1 µM. The AUC in data set [4] turned out to be 63600 ng·h/mL.
